Data published in article PMC11371828 (Nature Communications, 2024).
Entries after “also recorded” stand apart in the source; their conditions may differ. Where no end group is shown, it is not given here. MBP = maltose binding protein (fused N-terminally to the peptide)

B4: IKKβ(1-669) EE, 6xHis tag removed (enzyme, human, UniProt O14920 1-669, looked up)
chain: MSWSPSLTTQTCGAWEMKERLGTGGFGNVIRWHNQETGEQIAIKQCRQELSPRNRERWCLEIQIMRRLTHPNVVAARDVPEGMQNLAPNDLPLLAMEYCQGGDLRKYLNQFENCCGLREGAILTLLSDIASALRYLHENRIIHRDLKPENIVLQQGEQRLIHKIIDLGYAKELDQGELCTEFVGTLQYLAPELLEQQKYTVTVDYWSFGTLAFECITGFRPFLPNWQPVQWHSKVRQKSEVDIVVSEDLNGTVKFSSSLPYPNNLNSVLAERLEKWLQLMLMWHPRQRGTDPTYGPNGCFKALDDILNLKLVHILNMVTGTIHTYPVTEDESLQSLKARIQQDTGIPEEDQELLQEAGLALIPDKPATQCISDGKLNEGHTLDMDLVFLFDNSKITYETQISPRPQPESVSCILQEPKRNLAFFQLRKVWGQVWHSIQTLKEDCNRLQQGQRAAMMNLLRNNSCLSKMKNSMASMSQQLKAKLDFFKTSIQIDLEKYSEQTEFGITSDKLLLAWREMEQAVELCGRENEVKLLVERMMALQTDIVDLQRSPMGRKQGGTLDDLEEQARELYRRLREKPRDQRTEGDSQEMVRLLLQAIQSFEKKVRVIYTQLSKTVVCKQKALELLPKVEEVVSLMNEDEKTVVRLQEKRQKELWNLLKIACSKVRGPV

What was measured:
[1] = target: T1, IKKα(10-667) EE homodimer (Homo sapiens, UniProt O15111, S176E/S180E); assay: ITC of synthetic YDDΦxΦ peptides with IKKα homodimer; format: binding; conditions: for ITC binding to IKKα, in words: 25 °C, titration of the IKKα homodimer with synthetic peptide
T1 sequence (O15111 10-667 S176E/S180E): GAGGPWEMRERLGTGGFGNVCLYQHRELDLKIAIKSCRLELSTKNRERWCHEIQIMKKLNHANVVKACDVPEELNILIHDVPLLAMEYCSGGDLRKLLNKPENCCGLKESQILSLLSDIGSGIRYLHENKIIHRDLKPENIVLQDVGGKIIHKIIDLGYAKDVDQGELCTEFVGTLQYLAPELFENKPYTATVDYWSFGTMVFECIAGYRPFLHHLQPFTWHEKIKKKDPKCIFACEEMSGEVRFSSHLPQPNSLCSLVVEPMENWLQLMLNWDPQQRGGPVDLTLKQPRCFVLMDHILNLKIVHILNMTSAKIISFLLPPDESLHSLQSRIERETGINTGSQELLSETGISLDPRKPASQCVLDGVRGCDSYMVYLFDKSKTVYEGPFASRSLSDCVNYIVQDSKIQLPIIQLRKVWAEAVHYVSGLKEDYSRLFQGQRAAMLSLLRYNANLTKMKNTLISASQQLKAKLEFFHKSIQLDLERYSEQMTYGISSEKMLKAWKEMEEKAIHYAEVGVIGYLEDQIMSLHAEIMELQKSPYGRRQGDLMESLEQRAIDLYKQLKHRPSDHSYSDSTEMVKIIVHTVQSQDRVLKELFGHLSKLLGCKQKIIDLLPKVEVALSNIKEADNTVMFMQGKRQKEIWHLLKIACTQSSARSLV
Summary of the method: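 IKKα(10-667) EE was expressed in Sf21 insect cells and purified by Ni-NTA affinity. It was then dialyzed overnight at 4 °C against ITC buffer (20 mM HEPES pH 8.0, 150 mM NaCl, 1 mM TCEP), which was used for all titrations unless otherwise stated.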

[2] = tested on: IKKα/β heterodimer (6xHis-IKKβ(1-669) EE, Strep-IKKα(10-667) EE); assay: MBP-pulldown with purified IKKα/β heterodimer; format: binding; conditions: MBP-IκBα pep(s) vs MBP negative control, Coomassie
Summary of the method: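 Heterodimer co-expressed in Sf21 insect cells, purified on Strep-Tactin then Ni-NTA, pre-incubated with 1 mM ATP, MgCl2, β-glycerophosphate, NaF and orthovanadate for 1 h on ice, then gel-filtered in Tris pH 8.0 buffer. MBP-fusion baits expressed in E. coli BL21(DE3), captured on amylose resin. Binding in 20 mM Tris pH 8.0, 150 mM NaCl, 2 mM DTT. Bound proteins Coomassie-stained.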

6xHis-IKKβ(1-669) EE [3] = target: T2, 6xHis-IKKβ(1-669) EE (human, UniProt O14920 1-669, S177E | S181E); assay: pull-down
T2 sequence (looked up): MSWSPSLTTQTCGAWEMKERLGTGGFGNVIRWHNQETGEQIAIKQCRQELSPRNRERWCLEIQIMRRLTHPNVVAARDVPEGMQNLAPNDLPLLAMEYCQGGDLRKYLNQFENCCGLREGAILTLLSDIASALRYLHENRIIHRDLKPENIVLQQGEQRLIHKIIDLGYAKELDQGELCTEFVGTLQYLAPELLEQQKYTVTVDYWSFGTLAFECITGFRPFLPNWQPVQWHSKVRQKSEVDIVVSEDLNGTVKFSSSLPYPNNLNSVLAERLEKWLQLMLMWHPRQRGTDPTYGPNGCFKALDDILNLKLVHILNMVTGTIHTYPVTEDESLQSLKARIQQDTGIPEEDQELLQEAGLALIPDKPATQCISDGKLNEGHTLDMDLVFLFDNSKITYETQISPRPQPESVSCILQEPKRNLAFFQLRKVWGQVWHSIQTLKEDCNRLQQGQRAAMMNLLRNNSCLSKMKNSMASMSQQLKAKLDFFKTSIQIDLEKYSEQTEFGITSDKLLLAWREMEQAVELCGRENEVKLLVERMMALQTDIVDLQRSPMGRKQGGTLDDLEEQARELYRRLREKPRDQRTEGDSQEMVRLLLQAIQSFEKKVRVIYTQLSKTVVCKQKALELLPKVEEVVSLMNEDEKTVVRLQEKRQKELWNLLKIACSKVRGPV

[4] = tested on: MEF cells KO for IκBα, IκBβ, IκBε; assay: In cellulo degradation of retro-transduced IκBα proteins after TNFα; format: cell-based, mouse; conditions: retro-transduced IκBα constructs, TNFα 20 ng/ml, compared with wt IκBα
Summary of the method: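 Retroviruses came from Phoenix-eco cells (5 × 10^6) transfected with 6 μg pBABE-IκBα plasmid; empty vector was the control. Medium was changed at 6 h and the virus-containing medium collected at 48 h, filtered, and used to infect the MEFs.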

6xHis-IKKβ(1-669) EE [5] = target: T2, 6xHis-IKKβ(1-669) EE; assay: pull-down; remark: listed apart in the source
[6] = target: T3, IKKα(10-667) EE, 6xHis tag removed (UniProt O15111 10-667, S176E | S180E); assay: ITC
T3 sequence (looked up): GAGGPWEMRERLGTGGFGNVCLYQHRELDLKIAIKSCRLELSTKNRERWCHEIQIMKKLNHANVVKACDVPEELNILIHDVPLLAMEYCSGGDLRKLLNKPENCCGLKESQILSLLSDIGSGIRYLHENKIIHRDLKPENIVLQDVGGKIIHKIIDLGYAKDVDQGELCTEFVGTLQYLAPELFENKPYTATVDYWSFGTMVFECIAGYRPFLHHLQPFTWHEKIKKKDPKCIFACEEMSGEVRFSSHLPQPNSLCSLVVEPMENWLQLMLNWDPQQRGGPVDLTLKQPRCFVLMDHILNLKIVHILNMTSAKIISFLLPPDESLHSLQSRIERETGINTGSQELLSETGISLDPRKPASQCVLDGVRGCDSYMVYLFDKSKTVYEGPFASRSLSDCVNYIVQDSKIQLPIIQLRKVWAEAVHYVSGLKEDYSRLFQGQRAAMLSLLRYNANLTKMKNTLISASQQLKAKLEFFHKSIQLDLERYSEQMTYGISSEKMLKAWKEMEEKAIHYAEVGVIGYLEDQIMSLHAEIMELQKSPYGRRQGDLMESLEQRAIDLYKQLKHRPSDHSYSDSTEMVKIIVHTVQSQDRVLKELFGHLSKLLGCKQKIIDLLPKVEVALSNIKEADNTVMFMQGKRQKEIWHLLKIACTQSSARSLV

[7] = target: B4; assay: ITC
6xHis-IKKβ(1-669) EE [8] = target: T2, 6xHis-IKKβ(1-669) EE; assay: cross-linking
crystal structure = target: the molecule itself; assay: crystal structure

Question: With “EFTEDELPYDDLVFGGQRLTL-NH2 [IκBα pep C308L]” as the molecule, how does the Kd [1] read?
Answer: Its Kd is 0.42 µM.

Question: EFTEDELPpYDDLVFGGQRLTL [pY-IκBα pep] was tested. Which “ITC binding to IKKα, in words” value [1] did it give?
Answer: The value was “too weak to allow for accurate thermodynamic analysis; also recorded: absence of interaction”.

Question: How did the “binding of the IKKα/β heterodimer in MBP-pulldown, in words” value [2] turn out when “IκBα pep(s): 17 amino acid peptide, residues 301-317 of IκBα, fused to MBP ({MBP}-DELPYDDCVFGGQRLTL)” was run?
Answer: Its value is “specifically binds”.

Question: How did the “ITC binding to IKKα, in words” value [1] turn out when LSSANSLYDDIECFLMELEQPA [IRF7 pep] was run?
Answer: The value was “too weak to allow for accurate thermodynamic analysis; also recorded: binds with weak affinity to IKKα”.

B1: MBP-IκBα full length (natural protein, human, UniProt P25963 1-317, looked up)
chain: MFQAAERPQEWAMEGPRDGLKKERLLDDRHDSGLDSMKDEEYEQMVKELQEIRLEPQEVPRGSEPWKQQLTEDGDSFLHLAIIHEEKALTMEVIRQVKGDLAFLNFQNNLQQTPLHLAVITNQPEIAEALLGAGCDPELRDFRGNTPLHLACEQGCLASVGVLTQSCTTPHLHSILKATNYNGHTCLHLASIHGYLGIVELLVSLGADVNAQEPCNGRTALHLAVDLQNPDLVSLLLKCGADVNRVTYQGYSPYQLTWGRPSTRIQQQLGQLTLENLQMLPESEDEESYDTESEFTEFTEDELPYDDCVFGGQRLTL
Question: Does B1 bind (6xHis-IKKβ(1-669) EE [3])?
Answer: Result: binds

B2: IkBa C308F (protein, UniProt P25963 1-317, looked up, variant C308F)
NF-kappa-B inhibitor alpha: MFQAAERPQEWAMEGPRDGLKKERLLDDRHDSGLDSMKDEEYEQMVKELQEIRLEPQEVPRGSEPWKQQLTEDGDSFLHLAIIHEEKALTMEVIRQVKGDLAFLNFQNNLQQTPLHLAVITNQPEIAEALLGAGCDPELRDFRGNTPLHLACEQGCLASVGVLTQSCTTPHLHSILKATNYNGHTCLHLASIHGYLGIVELLVSLGADVNAQEPCNGRTALHLAVDLQNPDLVSLLLKCGADVNRVTYQGYSPYQLTWGRPSTRIQQQLGQLTLENLQMLPESEDEESYDTESEFTEFTEDELPYDDFVFGGQRLTL
Question: B2 was tested. Which “IκBα degradation after TNFα stimulation, in words” value [4] did it give?
Answer: The value was “slightly faster compared to that of the wt IκBα protein”.

B3: MBP-IκBα(73-317) (domain or fragment, human, UniProt P25963 73-317, looked up)
chain: DGDSFLHLAIIHEEKALTMEVIRQVKGDLAFLNFQNNLQQTPLHLAVITNQPEIAEALLGAGCDPELRDFRGNTPLHLACEQGCLASVGVLTQSCTTPHLHSILKATNYNGHTCLHLASIHGYLGIVELLVSLGADVNAQEPCNGRTALHLAVDLQNPDLVSLLLKCGADVNRVTYQGYSPYQLTWGRPSTRIQQQLGQLTLENLQMLPESEDEESYDTESEFTEFTEDELPYDDCVFGGQRLTL
Question: Does B3 bind (6xHis-IKKβ(1-669) EE [5])?
Answer: Result: binds

Question: Does DELPYDDLVFGGQRLTL (peptide, UniProt P25963 301-317, looked up) [MBP-IκBα pep(s) C308L] bind (6xHis-IKKβ(1-669) EE [5])?
Answer: Result: binds

Question: Does DELPYDDFVFGGQRLTL (peptide, UniProt P25963 301-317, looked up) [MBP-IκBα pep(s) C308F] bind (6xHis-IKKβ(1-669) EE [5])?
Answer: Result: binds

Question: Which results are given for EFTEDELPYDDCVFGGQRLTL [IκBα pep (synthetic, residues 297-317 of IκBα)]?
Answer: Kd [6]: 7.7 µM; dH [6]: -14.2 kcal/mol; stoichiometry N [6]: 0.63; Kd [7]: 40 µM; dH [7]: -16.3 kcal/mol; stoichiometry N [7]: 0.63

Question: Which results are given for EFTEDELPYDDLVFGGQRLTL-NH2 [C308L IκBα pep (synthetic)]?
Answer: Kd [7]: 2.4 µM; dH [7]: -11.5 kcal/mol; stoichiometry N [7]: 0.66

Question: Does EFTEDELPYDDLVFGGQKLTL-NH2 [C308L/R314K IκBα pep (synthetic)] bind (6xHis-IKKβ(1-669) EE [8])?
Answer: Result: binds

Question: Does B4 bind (crystal structure)?
Answer: Result: binds

Question: How did the Kd [6] turn out when GLDGIIEYDDFKLNSSIVEPKE [p100 pep (synthetic, residues 8-29 of p100)] was run?
Answer: Its Kd is about 12 µM.

Question: What about the dH [6] of the same molecule?
Answer: Its dH is about -13.4 kcal/mol.

Question: And the “stoichiometry N” value [6]?
Answer: The value was 0.6.
